This is a sample that favours compounds with a hit; in the whole collection about 2.5% have one here.
NPY-Y2 antag – antagonists of human neuropeptide Y receptor Y2; NPY-Y2 expressing cells, antagonist mode; inhibition, % at 2.7 µM; 140,000 compounds, 0.99% hits; in the data active = inhibition above about 17%;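 also: 0% = vehicle with agonist challenge and 100% = reference antagonist with challenge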
Insulin prom up – MIN6 insulin promoter up-regulation | z-score at 5 µM | MIN6 insulin promoter-GFP reporter, high-content imaging; hits give high values | 190,000 compounds, 0.3% hits;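 active = z-score above 3 at 5 µM with at least 500 cells counted in the well; inconclusive = wells under 500 cells, flagged as cytotoxic or low count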
NPY-Y1 antag – NPY-Y1 (human) receptor antagonism; P25929; HEK293-CNG Y1 cells, membrane potential fluorescence; NPY at EC95, then isoproterenol; inhibition, % at 3.6 µM; 200,000 compounds, 1% hits;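 active = inhibition above the campaign mean inhibition of all tested compounds plus 3 SD, cut at about 20% in these data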;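 also: 0% = DMSO wells given NPY plus isoproterenol and 100% = isoproterenol alone without NPY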
Target sequence (P25929 whole entry, looked up): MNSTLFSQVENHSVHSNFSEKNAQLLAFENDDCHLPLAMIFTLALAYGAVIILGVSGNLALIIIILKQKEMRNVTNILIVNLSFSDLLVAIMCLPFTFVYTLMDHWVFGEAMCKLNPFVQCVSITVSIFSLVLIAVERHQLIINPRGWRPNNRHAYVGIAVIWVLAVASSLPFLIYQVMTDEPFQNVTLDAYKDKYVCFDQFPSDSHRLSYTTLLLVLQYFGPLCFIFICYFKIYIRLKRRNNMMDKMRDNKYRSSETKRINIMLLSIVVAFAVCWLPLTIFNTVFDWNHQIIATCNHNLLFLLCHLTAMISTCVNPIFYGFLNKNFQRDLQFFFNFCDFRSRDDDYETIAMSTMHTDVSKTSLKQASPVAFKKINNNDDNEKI
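material = HEK293 cells with Y1 receptor plus CNG channel | also added = NPY 25 nM then isoproterenol 1 µM plus Ro 20-1724 25 µM | schedule = dye 3 h, compound 60 min room temperature, stimulation 45 min | measured by = membrane potential fluorescence | benchmarks = high control isoproterenol alone, low control NPY with isoproterenol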
INS promoter inh – TRM-6 insulin promoter activity inhibition. TRM-6 cells, insulin promoter-eGFP reporter, imaging; reporter expression induced with tamoxifen. inhibition, % at 2 µM. 130,000 compounds, 0.9% hits. AID 1273;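 active = inhibition above the mean plus 3 SD, with well images judged a real hit on visual review, cut at about 60% in these data, passing the limit was not always enough; inconclusive = inhibition over the cutoff but images rejected on review; inactive = inhibition not above the cutoff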
NPY-Y2 PAM-ag – potentiators or agonists of human neuropeptide Y receptor Y2 | P49146 | cells expressing NPY-Y2, potentiator/agonist read-out | activation, % at 3.6 µM | 220,000 compounds, 0.45% hits; in the data active = activation above about 27%;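 also: cells stimulated with NPY near EC25 plus isoproterenol at EC100; 0% = vehicle plus submaximal agonist and 100% = vehicle plus saturating agonist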
NPY1 pot ag – potentiates or activates human NPY-Y1 receptor; AID 1304; activation, % at 3.6 µM; NPY-Y1 expressing cells, potentiator/agonist activation; P25929; 220,000 compounds, 0.37% hits; in the data active = activation above about 33%, passing the limit was not always enough;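 also: cells stimulated with NPY at EC10 then isoproterenol at EC100; 0% = low agonist plus stimulus and 100% = saturating agonist plus stimulus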
NPY-Y1 antag ct – counter-screen for NPY-Y2 antagonists: human NPY-Y1 antagonism. shares compounds with NPY-Y2 antag. cell-based NPY-Y1 antagonism counterscreen. inhibition, % at 3.6 µM. 710 compounds, 19% hits. AID 1256; in the data active = inhibition above about 20%;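 also: cells challenged with NPY then isoproterenol with cAMP sensed through a CNG channel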
NPY-Y2 ant conf – confirmation of human neuropeptide Y receptor Y2 antagonists; shares compounds with NPY-Y2 antag; inhibition, % at 2.8 µM; 710 compounds, 32% hits; AID 1257; HEK293 NPY-Y2 CNG channel, membrane potential fluorescence;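 active = mean inhibition of triplicate wells above the hit cutoff set in the primary screen, cut at about 17% in these data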;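 also: 0% = DMSO with NPY challenge and 100% = BIIE0246 high control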
An asterisk follows results filed as active; u = inconclusive; x = not tested or not shown.

SMILES	NPY-Y2 antag	Insulin prom up	NPY-Y1 antag	INS promoter inh	NPY-Y2 PAM-ag	NPY1 pot ag	NPY-Y1 antag ct	NPY-Y2 ant conf
C=CCNC(=O)c1onc(CSc2ccccc2F)c1C(=O)O	18*	0.44	15	11	-37	-7	19	12
COC(=O)c1cc2occc2n1Cc1nc(-c2ccccc2Cl)oc1C	20*	-0.05	4	-7	-5	4	13	20*
O=C(COC(=O)c1ccc(-c2ccccc2)cc1)Nc1ccccc1-c1ccccc1	31*	x	-4	0	3	3	15	19*
Cc1cc(NC(=O)C2CCCCC2)n(-c2nc3ccccc3[nH]2)n1	17*	x	9	43	-14	-23	22*	13
Cc1nc2ccccc2c(=O)n1NC(=O)/C=C/c1ccc(Br)cc1	18*	x	18	-11	-9	-17	16	11
Cc1ccc(SCc2[nH]nc3c2C(c2cccnc2)C(C#N)=C(N)O3)cc1 (configuration not stated)	18*	0.01	6	-9	7	-13	93*	81*
CC1CCC(C(C)C)C(OC(=O)Cn2c(-c3ccc(Cl)cc3)[n+](C)c3ccccc32)C1 (configuration not stated)	x	u	x	x	-60	-61	x	x
O=c1c2sc3ccccc3c2[nH]c(=S)n1CCN1CCOCC1	x	x	-9	-9	3	2	x	x
CC(C)(C)C(=O)c1cn(CC(=O)NCc2ccc3c(c2)OCO3)c2ccccc12	3	-0.15	-3	-7	6	13	x	x
Cc1nc(N2CCOCC2)c2oc3ccccc3c2n1	-2	-0.06	5	x	1	-8	x	x
Fc1ccc(Cn2nnnc2CN2CCN(C3CCCCC3)CC2)cc1	20*	-1.4	18	x	-15	-21	12	11
CSc1nc(N2CCN(C)CC2)c2c(c1C#N)CC(C)(C)OC2	x	-0.43	x	x	-8	0	x	x
CCSc1nc(-c2ccc(OC)cc2)cc(-c2ccccc2)c1C#N	1	-0.85	-4	23	-17	-49	x	x
CCOC(=O)Cn1c(S(=O)(=O)Cc2cccc(F)c2)nc(-c2ccccc2)c1-c1ccccc1	19*	-0.81	16	-59	-12	-18	17	9
N#Cc1nc(COc2ccc(Cl)cc2Cl)oc1N1CCN(c2ccccc2)CC1	17*	0.23	13	50	-16	-14	29*	21*
COCCCN1C(=O)C(=O)/C(=C(/O)c2ccc(C)cc2)C1/C=C/c1ccccc1 (configuration not stated)	x	-0.79	13	x	8	4	x	x
N#Cc1nc(COc2ccc(Cl)cc2Cl)oc1N1CCOCC1	4	1.2	8	43	13	-22	x	x
Cc1ccc(CNc2nc(C)nc3sc4c(c23)CCC4)cc1	20*	u	14	14	-32	-34	27*	20*
O=C(COC(=O)c1cccc(Cl)c1)Nc1cc(Cl)ccc1Oc1ccccc1	19*	0.41	14	13	-1	-10	14	12
Nc1ncncc1-c1ccc([N+](=O)[O-])cc1	2	-0.68	2	x	-3	-11	x	x
Cc1ccc(C2C(C#N)=C(N)Oc3cc(C)oc(=O)c32)o1 (configuration not stated)	x	x	-3	-17	-7	8	x	x
S=c1nc[nH]c2c1[nH]c1ccc(Cl)cc12	x	-0.01	x	x	-11	8	x	x
O=C(COc1ccccc1)Nc1cc(C(F)(F)F)ccc1N1CCCC1	20*	-0.38	20	-77	-24	-13	27*	15
Cc1nc2ccccc2c(=O)n1NC(=O)C1CCC(C(C)(C)C)CC1 (configuration not stated)	x	-0.21	-1	-11	-12	-11	x	x
O=C(NC(=S)Nc1ccccc1N1CCCCC1)c1ccco1	18*	-0.57	8	x	-3	-67	12	8
SMILES	NPY-Y2 antag	Insulin prom up	NPY-Y1 antag	INS promoter inh	NPY-Y2 PAM-ag	NPY1 pot ag	NPY-Y1 antag ct	NPY-Y2 ant conf
O=C(OCC1CC(c2ccccc2Cl)=NO1)c1ccc(Br)cc1 (configuration not stated)	10	0.63	-1	x	-8	8	x	x
CCCCNC(=O)CN1C(=O)NC(CCc2ccccc2)C1=O (configuration not stated)	x	0.63	5	x	3	-1	x	x
Cc1ccc([N+](=O)[O-])cc1NC(=O)c1ccc(-c2ccccc2)cc1	22*	-0.14	19	27	-6	-32	9	12
O=C(CN1CCCC1)N1CCCc2c1c(=O)oc1ccc(OCc3ccccc3)cc21	19*	0.71	17	x	-11	-39	23*	28*
O=C(CN(Cc1ccccc1)C(=O)c1cccc([N+](=O)[O-])c1)Nc1c(Cl)cc(Cl)cc1Cl	4	0.02	1	-30	-9	-15	x	x
Cc1[nH]c2ccccc2c1/C=N/Nc1cccc(C(=O)O)c1	x	1.2	x	x	-3	-10	x	x
CCOC(=O)C1CCCN(c2nc(C)nc3c2oc2ccccc23)C1 (configuration not stated)	18*	u	7	x	-22	-10	15	14
CCN1/C(=C2\OC(=S)N(C)C2=O)Sc2ccccc21	20*	1.7	-1	x	5	11	-1	12
CC(=O)c1cccc(NC(=O)/C(=C\c2ccco2)NC(=O)c2cccs2)c1	0	x	5	7	-9	0	x	x
Cc1oc(-c2cccc3ccccc23)nc1CN1CCC[C@H]1CO	x	0.11	4	x	-8	-11	x	x
COC(=O)c1sc2nc(C)cc(C)c2c1N	x	x	-2	35	-4	-1	x	x
N#Cc1cc2ccccc2nc1SCC(=O)Nc1ccccc1N1CCOCC1	17*	-0.12	8	-18	-1	9	0	4
Cn1ccnc1SCC(=O)Nc1cccc(O)c1	18*	0.71	7	37	13	-7	-3	-2
CCOC(=O)Cc1csc(SCC(=O)Nc2cc(Cl)ccc2Oc2ccccc2)n1	19*	-0.05	6	-31	-23	9	7	5
COc1ccc(-c2nnc(SCc3ccccc3)n2N)cc1	0	1.7	1	x	-29	3	x	x
Cc1cc(Oc2ccccc2)nc(NCc2ccccc2)n1	20*	-0.58	12	-14	-23	-22	11	4
CCn1c(C2CCN(S(=O)(=O)c3ccc(OC)cc3)CC2)n[nH]c1=S	x	-0.07	6	-62	-1	-5	x	x
CC(C)NCC(O)COCCOc1ccc(C(C)(C)C)cc1 (configuration not stated)	24*	-0.5	5	x	-26	-47	3	9
Cc1cccc2cc(C#N)c(SCC(=O)Nc3ccccc3N3CCOCC3)nc12	0	1.3	-1	-92	11	-9	x	x
